Experimental data: ChEMBL document CHEMBL4118253, “Expedient synthesis and biological evaluation of alkenyl acyclic nucleoside phosphonate prodrugs” (Bioorg Med Chem, 2018)

How the values were obtained:
Vaccinia virus = test: Antiviral activity against Vaccinia virus infected in HEL cells assessed as inhibition of virus-induced cytopathicity; format: functional, organism-based; conditions: Orthopoxvirus vaccinia
[1] = test system: Vesicular stomatitis virus; test: Antiviral activity against Vesicular stomatitis virus infected in human HeLa cells assessed as inhibition of virus-induced cytopathicity; format: functional, organism-based
Human betaherpesvirus 5 [2] = test: Antiviral activity against Human cytomegalovirus Davis infected in HEL cells assessed as inhibition of virus-induced cytopathicity; format: functional, organism-based; conditions: Human betaherpesvirus 5, Davis
[3] = Cytotoxicity against MDCK cells assessed as alteration of cell morphology by microscopic analysis; format: cell-based, Canis lupus familiaris; conditions: dog
Human alphaherpesvirus 1 [4] = test: Antiviral activity against Herpes simplex virus 1 KOS infected in HEL cells assessed as inhibition of virus-induced cytopathicity; format: functional, organism-based; conditions: Human alphaherpesvirus 1, KOS
Influenza A virus H3N2 [5] = test: Antiviral activity against Influenza A virus H3N2 infected in MDCK cells assessed as inhibition of virus-induced visual cytopathicity; format: functional, organism-based
Influenza B virus [6] = test: Antiviral activity against Influenza B virus infected in MDCK cells assessed as inhibition of virus-induced visual cytopathicity; format: functional, organism-based
[7] = test system: Respiratory syncytial virus; test: Antiviral activity against Respiratory syncytial virus infected in human HeLa cells assessed as inhibition of virus-induced cytopathicity; format: functional, organism-based
[8] = Cytotoxicity against human HeLa cells assessed as alteration of cell morphology by microscopic analysis; format: cell-based
Influenza A virus H3N2 [9] = test: Antiviral activity against Influenza A virus H3N2 infected in MDCK cells assessed as inhibition of virus-induced cytopathicity by MTS assay; format: functional, organism-based
[10] = Cytotoxicity against HEL cells assessed as alteration of cell morphology by microscopic analysis; format: cell-based; conditions: human
Outline: (§1)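 The value is the minimal cytotoxic concentration (MCC), the lowest concentration that causes a microscopically visible change in cell morphology. It was read in the same HEL or Vero cell cultures used for the antiviral tests.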

Human alphaherpesvirus 3 [11] = test: Antiviral activity against thymidine kinase expressing Varicella-Zoster virus infected in HEL cells assessed as reduction in virus plaque formation; format: functional, organism-based; conditions: Human alphaherpesvirus 3, HEL
Yellow fever virus = test: Antiviral activity against Yellow fever virus infected in African green monkey Vero cells assessed as inhibition of virus-induced cytopathicity; format: functional, organism-based
Human alphaherpesvirus 3 [12] = test: Antiviral activity against thymidine kinase deficient Varicella-Zoster virus infected in HEL cells assessed as reduction in virus plaque formation; format: functional, organism-based; conditions: Human alphaherpesvirus 3, HEL
Influenza A virus [13] = test: Antiviral activity against Influenza A virus H1N1 infected in MDCK cells assessed as inhibition of virus-induced visual cytopathicity; format: functional, organism-based
Punta Toro virus = test: Antiviral activity against Punta Toro virus infected in African green monkey Vero cells assessed as inhibition of virus-induced cytopathicity; format: functional, organism-based
Sindbis virus = test: Antiviral activity against Sindbis Virus infected in African green monkey Vero cells assessed as inhibition of virus-induced cytopathicity; format: functional, organism-based
Coxsackievirus B4 = test: Antiviral activity against Coxsackie virus B4 infected in African green monkey Vero cells assessed as inhibition of virus-induced cytopathicity; format: functional, organism-based; conditions: Enterovirus B
Human betaherpesvirus 5 [14] = test: Antiviral activity against Human cytomegalovirus AD169 infected in HEL cells assessed as inhibition of virus-induced cytopathicity; format: functional, organism-based; conditions: Human betaherpesvirus 5, AD169, HEL
Influenza B virus [15] = test: Antiviral activity against Influenza B virus infected in MDCK cells assessed as inhibition of virus-induced cytopathicity by MTS assay; format: functional, organism-based
Human coronavirus 229E = test: Antiviral activity against Human coronavirus 229E infected in HEL cells assessed as inhibition of virus-induced cytopathicity; format: functional, organism-based
[16] = Cytotoxicity against African green monkey Vero cells assessed as alteration of cell morphology by microscopic analysis; format: cell-based; conditions: chlorocebus sabaeus; outline: as §1
Human respirovirus 3 = test: Antiviral activity against Parainfluenza virus 3 infected in human HeLa cells assessed as inhibition of virus-induced cytopathicity; format: functional, organism-based; conditions: Human respirovirus 3, HeLa
[17] = test system: Mammalian orthoreovirus 1; test: Antiviral activity against Reovirus-1 infected in human HeLa cells assessed as inhibition of virus-induced cytopathicity; format: functional, organism-based; conditions: Mammalian orthoreovirus 1, HeLa
Influenza A virus [18] = test: Antiviral activity against Influenza A virus H1N1 infected in MDCK cells assessed as inhibition of virus-induced cytopathicity by MTS assay; format: functional, organism-based
Human adenovirus 2 = test: Antiviral activity against Adenovirus 2 infected in HEL cells assessed as inhibition of virus-induced cytopathicity; format: functional, organism-based; conditions: Human mastadenovirus C
Human alphaherpesvirus 1 [19] = test: Antiviral activity against acyclovir-resistant thymidine kinase deficient Herpes simplex virus 1 KOS infected in HEL cells assessed as inhibition of virus-induced cytopathicity; format: functional, organism-based; conditions: Human alphaherpesvirus 1, KOS
Human alphaherpesvirus 2 = test: Antiviral activity against Herpes simplex virus 2 G infected in HEL cells assessed as inhibition of virus-induced cytopathicity; format: functional, organism-based; conditions: Human alphaherpesvirus 2, strain G

SMILES: C/C(=C\CP(=O)(N[C@@H](C)C(=O)OCc1ccccc1)Oc1ccccc1)Cn1ccc(=O)[nH]c1=O (some centres not stated)
- EC50 (Vaccinia virus): > 100 µM
- EC50 [1]: > 100 µM
- EC50 (Human betaherpesvirus 5 [2]): > 100 µM
- MCC [3]: > 100 µM
- EC50 (Human alphaherpesvirus 1 [4]): > 100 µM
- EC50 (Influenza A virus H3N2 [5]): > 100 µM
- EC50 (Influenza B virus [6]): > 100 µM
- EC50 [7]: > 100 µM
- MCC [8]: > 100 µM
- EC50 (Influenza A virus H3N2 [9]): > 100 µM
- MCC [10]: > 100 µM
- EC50 (Human alphaherpesvirus 3 [11]): > 100 µM
- EC50 (Yellow fever virus): > 100 µM
- EC50 (Human alphaherpesvirus 3 [12]): > 100 µM
- EC50 (Influenza A virus [13]): > 100 µM
- EC50 (Punta Toro virus): > 100 µM
- EC50 (Sindbis virus): > 100 µM
- EC50 (Coxsackievirus B4): > 100 µM
- EC50 (Human betaherpesvirus 5 [14]): > 100 µM
- EC50 (Influenza B virus [15]): > 100 µM
- EC50 (Human coronavirus 229E): > 100 µM
- MCC [16]: > 100 µM
- EC50 (Human respirovirus 3): > 100 µM
- EC50 [17]: > 100 µM
- EC50 (Influenza A virus [18]): > 100 µM
- EC50 (Human adenovirus 2): > 100 µM
- EC50 (Human alphaherpesvirus 1 [19]): > 100 µM
- EC50 (Human alphaherpesvirus 2): > 100 µM

SMILES: C/C(=C\CP(=O)(N[C@@H](C)C(=O)OC(C)C)Oc1cccc2ccccc12)Cn1ccc(=O)[nH]c1=O (some centres not stated)
- EC50 (Vaccinia virus): > 100 µM
- EC50 [1]: > 100 µM
- EC50 (Human betaherpesvirus 5 [2]): > 100 µM
- MCC [3]: > 100 µM
- EC50 (Human alphaherpesvirus 1 [4]): > 100 µM
- EC50 (Influenza A virus H3N2 [5]): > 100 µM
- EC50 (Influenza B virus [6]): > 100 µM
- EC50 [7]: > 100 µM
- MCC [8]: > 100 µM
- EC50 (Influenza A virus H3N2 [9]): > 100 µM
- MCC [10]: > 100 µM
- EC50 (Human alphaherpesvirus 3 [11]): 20 µM
- EC50 (Yellow fever virus): > 100 µM
- EC50 (Human alphaherpesvirus 3 [12]): > 100 µM
- EC50 (Influenza A virus [13]): > 100 µM
- EC50 (Punta Toro virus): > 100 µM
- EC50 (Sindbis virus): > 100 µM
- EC50 (Coxsackievirus B4): > 100 µM
- EC50 (Human betaherpesvirus 5 [14]): > 100 µM
- EC50 (Influenza B virus [15]): > 100 µM
- EC50 (Human coronavirus 229E): > 100 µM
- MCC [16]: > 100 µM
- EC50 (Human respirovirus 3): > 100 µM
- EC50 [17]: > 100 µM
- EC50 (Influenza A virus [18]): > 100 µM
- EC50 (Human adenovirus 2): > 100 µM
- EC50 (Human alphaherpesvirus 1 [19]): > 100 µM
- EC50 (Human alphaherpesvirus 2): > 100 µM

SMILES: C/C(=C/CP(=O)(N[C@@H](C)C(=O)OC(C)C)Oc1cccc2ccccc12)Cn1cc(C)c(=O)[nH]c1=O (some centres not stated)
- EC50 (Vaccinia virus): > 100 µM
- EC50 [1]: > 100 µM
- EC50 (Human betaherpesvirus 5 [2]): 44.7 µM
- MCC [3]: 100 µM
- EC50 (Human alphaherpesvirus 1 [4]): > 100 µM
- EC50 (Influenza A virus H3N2 [5]): > 100 µM
- EC50 (Influenza B virus [6]): > 100 µM
- EC50 [7]: > 100 µM
- MCC [8]: ≥ 20 µM
- EC50 (Influenza A virus H3N2 [9]): > 100 µM
- MCC [10]: 100 µM
- EC50 (Human alphaherpesvirus 3 [11]): 39.9 µM
- EC50 (Yellow fever virus): > 100 µM
- EC50 (Human alphaherpesvirus 3 [12]): 41.6 µM
- EC50 (Influenza A virus [13]): > 100 µM
- EC50 (Punta Toro virus): > 100 µM
- EC50 (Sindbis virus): > 100 µM
- EC50 (Coxsackievirus B4): > 100 µM
- EC50 (Human betaherpesvirus 5 [14]): > 20 µM
- EC50 (Influenza B virus [15]): > 100 µM
- EC50 (Human coronavirus 229E): > 100 µM
- MCC [16]: ≥ 20 µM
- EC50 (Human respirovirus 3): > 100 µM
- EC50 [17]: > 100 µM
- EC50 (Influenza A virus [18]): > 100 µM
- EC50 (Human adenovirus 2): > 100 µM
- EC50 (Human alphaherpesvirus 1 [19]): > 100 µM
- EC50 (Human alphaherpesvirus 2): > 100 µM

SMILES: C/C(=C/CP(=O)(N[C@@H](C)C(=O)OC(C)C)Oc1cccc2c1CCCC2)Cn1ccc(=O)[nH]c1=O (some centres not stated)
- EC50 (Vaccinia virus): > 100 µM
- EC50 [1]: > 100 µM
- EC50 (Human betaherpesvirus 5 [2]): 54.7 µM
- MCC [3]: 100 µM
- EC50 (Human alphaherpesvirus 1 [4]): > 100 µM
- EC50 (Influenza A virus H3N2 [5]): > 100 µM
- EC50 (Influenza B virus [6]): > 100 µM
- EC50 [7]: > 100 µM
- MCC [8]: > 100 µM
- EC50 (Influenza A virus H3N2 [9]): > 100 µM
- MCC [10]: 100 µM
- EC50 (Human alphaherpesvirus 3 [11]): 58.5 µM
- EC50 (Yellow fever virus): > 100 µM
- EC50 (Human alphaherpesvirus 3 [12]): 100 µM
- EC50 (Influenza A virus [13]): > 100 µM
- EC50 (Punta Toro virus): > 100 µM
- EC50 (Sindbis virus): > 100 µM
- EC50 (Coxsackievirus B4): > 100 µM
- EC50 (Human betaherpesvirus 5 [14]): > 20 µM
- EC50 (Influenza B virus [15]): > 100 µM
- EC50 (Human coronavirus 229E): > 100 µM
- MCC [16]: > 100 µM
- EC50 (Human respirovirus 3): > 100 µM
- EC50 [17]: > 100 µM
- EC50 (Influenza A virus [18]): 100 µM
- EC50 (Human adenovirus 2): > 100 µM
- EC50 (Human alphaherpesvirus 1 [19]): > 100 µM
- EC50 (Human alphaherpesvirus 2): > 100 µM
